Reference: publication PMC12928844 (Nature, 2025)

Tests used:
K^c/cP LUAD tumour cells = experiment: scRNA-seq tumour fitness score of K^c/cP tumours; assay type: in vivo, mouse; settings: 3 weeks of treatment
Method in brief: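 KC/CP lung tumour-bearing mice (mixed C57BL/6;129S1, both sexes, littermate controls) received test compound at 100 mg kg−1 once daily i.p. in 40% (2-hydroxypropyl)-β-cyclodextrin, or vehicle. Tumour cells were filtered through 70 μm strainers, given ACK red-cell lysis, washed and counted for scRNA-seq. Malignant cells were called by inferCNV against normal mouse lung alveolar cells.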

K^cPC PDAC tumours = experiment: Autochthonous K^cPC PDAC mouse model treatment study; assay type: in vivo; settings: 2 weeks of treatment, 10 mg kg−1 daily
Method in brief: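 C57BL/6;129S1 mixed-background mice of both sexes, with littermates as controls. Control and monotherapy groups went through the same procedure but received vehicle. The survival end point was set by overall health criteria scoring, and health status and weight were checked daily.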

K^c/cP LUAD tumours = experiment: K^c/cP LUAD mouse model treatment study; assay type: in vivo; settings: at humane end point; about 100 nodules per mouse at start
[1] = test system: NSD2 and H3K36me2 levels in cell lines; experiment: Western blot after KRASi treatment; assay type: cell-based; settings: 100 nM sotorasib, 1 day

C=CC(=O)N1CCN(c2nc(=O)n(-c3c(C)ccnc3C(C)C)c3nc(-c4c(O)cccc4F)c(F)cc23)[C@@H](C)C1 [KRASi, sotorasib]
tumour fitness score (scRNA-seq) (K^c/cP LUAD tumour cells): decreased score | ERK1/2 phosphorylation in PDAC tumour lysates (western) (K^cPC PDAC tumours): blocked ERK1 and ERK2 (ERK1/2) phosphorylation | individual tumours (nodules) eliminated (K^c/cP LUAD tumours): ~75% | levels of NSD2 or H3K36me2 (western) [1]: does not impact
